In ChEMBL document CHEMBL4251593, “Nontoxic combretafuranone analogues with high in vitro antibacterial activity” (Eur J Med Chem, 2018):
Converted amounts (≈) assume the structure as drawn. The source made the active and inactive calls. No cut-off for these calls is given here.

What was measured:
Aspergillus fumigatus = assay: Antifungal activity against Aspergillus fumigatus 231 up to 1 mM after 24 to 48 hrs by microdilution assay; format: functional, organism-based
How it was run: (§1)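 Fungal microdilution following modified CLSI M27-A3/M38-A2, in RPMI 1640 with L-glutamine and 0.165 M MOPS at pH 7.0, with DMSO no more than 2% final. Compounds were 2-fold serially diluted from 2000 to 0.488 µmol/l. The inoculum was 5×10^3 cfu/ml. Incubation was at 35 °C, read visually at 24/48 h (T. mentagrophytes at 72/120 h). MIC was IC80 for yeasts and IC50 for filamentous fungi, determined twice in duplicate.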

Pichia kudriavzevii [1] = assay: Antifungal activity against Candida krusei E28 clinical isolate up to 1 mM after 24 to 48 hrs by microdilution assay; format: functional, organism-based; how it was run: as §1
TERT-RPE1 [2] = assay: Cytotoxicity against human RPE1 cells assessed as reduction in cell viability after 48 hrs by ATPlite-based luminescent assay; conditions: RPE-1, 48 h
How it was run: (§2)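 Cells were grown […] with 10% FBS, glutamax, NEAA and pen/strep at 37 °C, 5% CO2. Media were DMEM for RPE-1, HepG2 and BJ (BJ plus 10 ng/ml bFGF), F-12K for PC3, and IMDM for K562/HL-60. Cells were seeded at 500 per well and dosed from DMSO at 12 concentrations, 40 µM to 1 nM, in triplicate. After 48 h, intracellular ATP was read by luminescence. ED50 was obtained by variable-slope nonlinear regression.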

Staphylococcus aureus [3] = assay: Antibacterial activity against methicillin-resistant Staphylococcus aureus HK5996/08 clinical isolate after 24 hrs by microdilution assay; format: functional; conditions: HK5996/08, 24 h
Candida albicans [4] = assay: Antifungal activity against Candida albicans ATCC 90028 up to 1 mM after 24 to 48 hrs by microdilution assay; format: functional, organism-based; how it was run: as §1
BJ = assay: Cytotoxicity against human BJ cells assessed as reduction in cell viability after 48 hrs by ATPlite-based luminescent assay; how it was run: as §2
Enterococcus sp. [5] = assay: Antibacterial activity against Enterococcus sp. HK14365/08 clinical isolate after 24 hrs by microdilution assay; format: functional; conditions: HK14365/08, 24 h
HL-60 [6] = assay: Induction of apoptosis in human HL60 cells assessed as caspase 3/7 activity after 24 hrs by caspase-glo luminescent assay; format: cell-based; conditions: HL-60, 24 h
How it was run: (§3)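 Cells were seeded at 500 per well in their growth media and exposed to 12 concentrations from 40 µM to 1 nM, delivered from DMSO, in triplicate. After 24 h, caspase-3/7 activity was read by Caspase-Glo luminescence. Data were normalized and ED50 was fitted by variable-slope nonlinear regression.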

Klebsiella pneumoniae [7] = assay: Antibacterial activity against Klebsiella pneumoniae HK14368/08 clinical isolate after 48 hrs by microdilution assay; format: functional; conditions: HK14368/08, 48 h
PC-3 [8] = assay: Induction of apoptosis in human PC3 cells assessed as caspase 3/7 activity after 24 hrs by caspase-glo luminescent assay; format: cell-based; conditions: PC-3, 24 h; how it was run: as §3
Klebsiella pneumoniae [9] = assay: Antibacterial activity against Klebsiella pneumoniae HK11750/08 clinical isolate after 48 hrs by microdilution assay; format: functional; conditions: HK11750/08, 48 h
Pseudomonas aeruginosa [10] = assay: Antibacterial activity against Pseudomonas aeruginosa ATCC 9027 after 48 hrs by microdilution assay; format: functional; conditions: ATCC 9027, 48 h
How it was run: (§4)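 Broth microdilution in Mueller-Hinton medium buffered to pH 7.4 (±0.2), with DMSO as diluent at no more than 2% final. Compounds were tested as 2-fold serial dilutions from 2000 to 0.488 µmol/l. The inoculum was 0.5 McFarland (1.5×10^8 cfu/ml). Plates were held at 37 °C and read visually at 24 and 48 h. MIC was taken as 95% growth inhibition versus control, determined twice in duplicate.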

Nakaseomyces glabratus = assay: Antifungal activity against Candida glabrata 20/I clinical isolate up to 1 mM after 24 to 48 hrs by microdilution assay; format: functional, organism-based; how it was run: as §1
K562 [11] = assay: Induction of apoptosis in human K562 cells assessed as caspase 3/7 activity after 24 hrs by caspase-glo luminescent assay; format: cell-based; conditions: K562, 24 h; how it was run: as §3
Klebsiella pneumoniae [12] = assay: Antibacterial activity against Klebsiella pneumoniae HK14368/08 clinical isolate after 24 hrs by microdilution assay; format: functional; conditions: HK14368/08, 24 h
MCF7 = assay: Cytotoxicity against human MCF7 cells assessed as reduction in cell viability after 48 hrs by ATPlite-based luminescent assay; conditions: MCF7, 48 h
Klebsiella pneumoniae [13] = assay: Antibacterial activity against Klebsiella pneumoniae HK11750/08 clinical isolate after 24 hrs by microdilution assay; format: functional; conditions: HK11750/08, 24 h
HepG2 [14] = assay: Induction of apoptosis in human HepG2 cells assessed as caspase 3/7 activity after 24 hrs by caspase-glo luminescent assay; format: cell-based; conditions: HepG2, 24 h; how it was run: as §3
HL-60 [15] = assay: Cytotoxicity against human HL60 cells assessed as reduction in cell viability after 48 hrs by ATPlite-based luminescent assay; conditions: HL-60, 48 h; how it was run: as §2
Candida albicans [16] = assay: Antifungal activity against Candida albicans ATCC 44859 up to 1 mM after 24 to 48 hrs by microdilution assay; format: functional, organism-based; how it was run: as §1
Escherichia coli [17] = assay: Antibacterial activity against Escherichia coli ATCC 8739 after 24 hrs by microdilution assay; format: functional; conditions: ATCC 8739, 24 h; how it was run: as §4
Staphylococcus aureus [18] = assay: Antibacterial activity against methicillin-resistant Staphylococcus aureus HK5996/08 clinical isolate after 48 hrs by microdilution assay; format: functional; conditions: HK5996/08, 48 h
[19] = tested on: Staphylococcus epidermidis; assay: Antibacterial activity against Staphylococcus epidermidis HK6966/08 clinical isolate after 48 hrs by microdilution assay; format: functional; conditions: HK6966/08, 48 h
K562 [20] = assay: Cytotoxicity against human K562 cells assessed as reduction in cell viability after 48 hrs by ATPlite-based luminescent assay; conditions: K562, 48 h; how it was run: as §2
Candida tropicalis = assay: Antifungal activity against Candida tropicalis 156 clinical isolate up to 1 mM after 24 to 48 hrs by microdilution assay; format: functional, organism-based; how it was run: as §1
PC-3 [21] = assay: Cytotoxicity against human PC3 cells assessed as reduction in cell viability after 48 hrs by ATPlite-based luminescent assay; conditions: PC-3, 48 h; how it was run: as §2
Trichosporon asahii = assay: Antifungal activity against Trichosporon asahii 1188 clinical isolate up to 1 mM after 24 to 48 hrs by microdilution assay; format: functional, organism-based; how it was run: as §1
Enterococcus sp. [22] = assay: Antibacterial activity against Enterococcus sp. HK14365/08 clinical isolate after 48 hrs by microdilution assay; format: functional; conditions: HK14365/08, 48 h
Pichia kudriavzevii [23] = assay: Antifungal activity against Candida krusei ATCC 6258 up to 1 mM after 24 to 48 hrs by microdilution assay; format: functional, organism-based; how it was run: as §1
[24] = tested on: Trichophyton mentagrophytes; assay: Antifungal activity against Trichophyton mentagrophytes 445 up to 1 mM after 72 to 120 hrs by microdilution assay; format: functional, organism-based; how it was run: as §1
TERT-RPE1 [25] = assay: Induction of apoptosis in human RPE1 cells assessed as caspase 3/7 activity after 24 hrs by caspase-glo luminescent assay; format: cell-based; conditions: RPE-1, 24 h; how it was run: as §3
Pseudomonas aeruginosa [26] = assay: Antibacterial activity against Pseudomonas aeruginosa ATCC 9027 after 24 hrs by microdilution assay; format: functional; conditions: ATCC 9027, 24 h; how it was run: as §4
Staphylococcus aureus [27] = assay: Antibacterial activity against Staphylococcus aureus ATCC 6538 after 48 hrs by microdilution assay; format: functional; conditions: ATCC 6538, 48 h
Staphylococcus aureus [28] = assay: Antibacterial activity against Staphylococcus aureus ATCC 6538 after 24 hrs by microdilution assay; format: functional; conditions: ATCC 6538, 24 h
Clavispora lusitaniae = assay: Antifungal activity against Candida lusitaniae 2446/I clinical isolate up to 1 mM after 24 to 48 hrs by microdilution assay; format: functional, organism-based; how it was run: as §1
Candida parapsilosis = assay: Antifungal activity against Candida parapsilosis ATCC 22019 up to 1 mM after 24 to 48 hrs by microdilution assay; format: functional, organism-based; how it was run: as §1
Lichtheimia corymbifera = assay: Antifungal activity against Absidia corymbifera 272 up to 1 mM after 24 to 48 hrs by microdilution assay; format: functional, organism-based; how it was run: as §1
[29] = tested on: Staphylococcus epidermidis; assay: Antibacterial activity against Staphylococcus epidermidis HK6966/08 clinical isolate after 24 hrs by microdilution assay; format: functional; conditions: HK6966/08, 24 h
HepG2 [30] = assay: Cytotoxicity against human HepG2 cells assessed as reduction in cell viability after 48 hrs by ATPlite-based luminescent assay; conditions: HepG2, 48 h; how it was run: as §2
Escherichia coli [31] = assay: Antibacterial activity against Escherichia coli ATCC 8739 after 48 hrs by microdilution assay; format: functional; conditions: ATCC 8739, 48 h; how it was run: as §4

Row | Compound | IC50 (TERT-RPE1 [2]) [µM] | MIC95 (Staphylococcus aureus [3]) [µM] | IC50 (BJ) [µM] | MIC95 (Enterococcus sp. [5]) [µM] | IC50 (HL-60 [6]) [µM] | MIC95 (Klebsiella pneumoniae [7]) [µM] | IC50 (PC-3 [8]) [µM] | MIC95 (Klebsiella pneumoniae [9]) [µM] | MIC95 (Pseudomonas aeruginosa [10]) [µM] | IC50 (K562 [11]) [µM] | MIC95 (Klebsiella pneumoniae [12]) [µM] | IC50 (MCF7) [µM] | MIC95 (Klebsiella pneumoniae [13]) [µM] | IC50 (HepG2 [14]) [µM] | IC50 (HL-60 [15]) [µM] | MIC95 (Escherichia coli [17]) [µM] | MIC95 (Staphylococcus aureus [18]) [µM] | MIC95 [19] [µM] | IC50 (K562 [20]) [µM] | IC50 (PC-3 [21]) [µM] | further results
1 | O=C1OC(CO)(CO)C(c2ccc(Br)cc2)=C1c1cccc(Cl)c1Cl | > 40 | > 500 | > 40 | > 500 | > 40 | > 500 | > 40 | > 500 | > 500 | > 40 | > 500 | > 40 | > 500 | > 40 | > 40 | > 500 | > 500 | 250 (≈ 111 µg/mL) | > 40 | > 40 | Activity (Aspergillus fumigatus): inactive; Activity (Pichia kudriavzevii [1]): inactive; Activity (Candida albicans [4]): inactive; Activity (Nakaseomyces glabratus): inactive; Activity (Candida albicans [16]): inactive; Activity (Candida tropicalis): inactive; Activity (Trichosporon asahii): inactive; MIC95 (Enterococcus sp. [22]): > 500 µM; Activity (Pichia kudriavzevii [23]): inactive; Activity [24]: inactive; IC50 (TERT-RPE1 [25]): > 40 µM; MIC95 (Pseudomonas aeruginosa [26]): > 500 µM; MIC95 (Staphylococcus aureus [27]): 31.2 µM (≈ 13.9 µg/mL); MIC95 (Staphylococcus aureus [28]): 15.6 µM (≈ 6.94 µg/mL); Activity (Clavispora lusitaniae): inactive; Activity (Candida parapsilosis): inactive; Activity (Lichtheimia corymbifera): inactive; MIC95 [29]: 62.5 µM (≈ 27.8 µg/mL); IC50 (HepG2 [30]): > 40 µM; MIC95 (Escherichia coli [31]): > 500 µM
2 | Cc1ccc(C2=C(c3ccc(Br)cc3)C(=O)OC2)cc1 | 0.97 | 62.5 (≈ 20.6 µg/mL) | > 40 | > 1000 | 2.77 | > 1000 | > 40 | > 1000 | > 1000 | 0.29 | > 1000 | 14.8 | > 1000 | > 40 | 0.65 | > 1000 | 62.5 (≈ 20.6 µg/mL) | 31.2 (≈ 10.3 µg/mL) | 0.3 | > 40 | MIC95 (Enterococcus sp. [22]): > 1000 µM; IC50 (TERT-RPE1 [25]): 8.16 µM; MIC95 (Pseudomonas aeruginosa [26]): > 1000 µM; MIC95 (Staphylococcus aureus [27]): 15.6 µM (≈ 5.14 µg/mL); MIC95 (Staphylococcus aureus [28]): 7.81 µM (≈ 2.57 µg/mL); MIC95 [29]: 15.6 µM (≈ 5.14 µg/mL); IC50 (HepG2 [30]): > 40 µM; MIC95 (Escherichia coli [31]): > 1000 µM
